{"source": "ChEMBL document CHEMBL1275408", "about": "“A chemical genomic screen in Saccharomyces cerevisiae reveals a role for diphthamidation of translation elongation factor 2 in inhibition of protein synthesis by sordarin” (2008)", "key": {"[1]": {"tested_on": "Saccharomyces cerevisiae", "assay": "Antifungal activity against Saccharomyces cerevisiae BY4741 harboring PTP3 YER075C mutant gene by spectrophotometry", "format": "functional", "how_it_was_run": "(§1)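 Haploid MATa BY4741 KanMX4 deletion strains pinned from frozen stocks into YPD + G418 (150 mg/liter), grown 3 days at 28°C to confluence, then pin-replicated into SC liquid with no drug or sordarin derivative GM193663 (2 ng/ml sensitivity; 62.5 ng/ml resistance). 28°C, OD595 read every 24 h for 5 days; growth scored relative to wild type on same plate and to untreated mutant.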"}, "[2]": {"tested_on": "Saccharomyces cerevisiae", "assay": "Antifungal activity against Saccharomyces cerevisiae BY4741 harboring YBL100C mutation assessed as reduction in fungal growth at 2 ng/ml by spectrophotometry", "format": "functional, organism-based", "how_it_was_run": "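Deletion strains (BY4741 background) pre-grown 3 days at 28°C in YPD + G418 (150 mg/liter), then pin-replicated into SC liquid containing 2 ng/ml GM193663 or no drug. 28°C, OD595 every 24 h over 5 days; growth scored against wild type on same plate and against drug-free mutant control; hits retested at least in duplicate at 2 ng/ml.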"}, "[3]": {"tested_on": "Saccharomyces cerevisiae", "assay": "Antifungal activity against Saccharomyces cerevisiae BY4741 harboring UBX3 YDL091C mutant gene by spectrophotometry", "format": "functional", "how_it_was_run": "as §1"}, "[4]": {"tested_on": "Saccharomyces cerevisiae", "assay": "Antifungal activity against Saccharomyces cerevisiae BY4741 harboring LDB17 YDL146W mutant gene by spectrophotometry", "format": "functional", "how_it_was_run": "(§2)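 Screen of BY4741 KanMX4 deletion strains pre-grown 3 days at 28°C in YPD with G418 (150 mg/liter), then pinned into liquid SC containing GM193663. The sensitivity screen used 2 ng/ml; the resistance screen used 62.5 ng/ml, with validation at 62.5, 125 and 500 ng/ml. OD595 was read every 24 h over 5 days at 28°C. Growth was scored relative to wild type and to drug-free controls. Retests were at least in duplicate.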"}, "[5]": {"tested_on": "Saccharomyces cerevisiae", "assay": "Antifungal activity against Saccharomyces cerevisiae BY4741 harboring deletion mutation in dph1 gene at 100 ng/ml by plate assay", "format": "functional, organism-based", "how_it_was_run": "(§3)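 Spot test on solid SC glucose plates with or without 100 ng/ml sordarin. Drops of 10^5 cells plus 10-fold serial dilutions of each dph deletion strain were spotted alongside the parental strain. Plates were incubated at 28°C for 6 days and imaged every 24 h.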"}, "[6]": {"tested_on": "Saccharomyces cerevisiae", "assay": "Antifungal activity against Saccharomyces cerevisiae BY4741 harboring AMS1 YGL156W mutant gene by spectrophotometry", "format": "functional", "how_it_was_run": "as §2"}, "[7]": {"tested_on": "Saccharomyces cerevisiae", "assay": "Antifungal activity against Saccharomyces cerevisiae BY4741 harboring RMD9 YGL107C mutant gene by spectrophotometry", "format": "functional", "how_it_was_run": "as §1"}, "[8]": {"tested_on": "Saccharomyces cerevisiae", "assay": "Antifungal activity against Saccharomyces cerevisiae BY4741 harboring YER184C mutation in unknown gene by spectrophotometry", "format": "functional", "how_it_was_run": "(§4)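 Deletion strains from the nonessential haploid MATa BY4741 collection (KanMX4 replacement) were grown in YPD with G418 at 28°C for 3 days, then pinned into liquid SC with or without sordarin derivative GM193663 (2 ng/ml for sensitivity, 62.5 ng/ml for resistance). Cultures were kept at 28°C and read at OD595 every 24 h for 5 days. Growth was scored against wild type on the same plate and against the drug-free control. Hits were retested at least in duplicate.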"}, "[9]": {"tested_on": "Saccharomyces cerevisiae", "assay": "Antifungal activity against Saccharomyces cerevisiae BY4741 harboring CUE1 YMR264W mutant gene by spectrophotometry", "format": "functional", "how_it_was_run": "as §2"}, "[10]": {"tested_on": "Saccharomyces cerevisiae", "assay": "Antifungal activity against Saccharomyces cerevisiae BY4741 harboring YLR202C mutation in unknown gene by spectrophotometry", "format": "functional", "how_it_was_run": "as §4"}, "[11]": {"tested_on": "Saccharomyces cerevisiae", "assay": "Antifungal activity against Saccharomyces cerevisiae BY4741 harboring MIP6 YHR015W mutant gene by spectrophotometry", "format": "functional", "how_it_was_run": "as §2"}, "[12]": {"tested_on": "Saccharomyces cerevisiae", "assay": "Antifungal activity against Saccharomyces cerevisiae BY4741 harboring BUD9 YGR041W mutant gene by spectrophotometry", "format": "functional", "how_it_was_run": "as §2"}, "[13]": {"tested_on": "Saccharomyces cerevisiae", "assay": "Antifungal activity against Saccharomyces cerevisiae BY4741 harboring TOK1 YJL093C mutant gene by spectrophotometry", "format": "functional", "how_it_was_run": "as §1"}, "[14]": {"tested_on": "Saccharomyces cerevisiae", "assay": "Antifungal activity against Saccharomyces cerevisiae BY4741 harboring DPH2 YKL191W mutant gene by spectrophotometry", "format": "functional", "how_it_was_run": "as §2"}, "[15]": {"tested_on": "Saccharomyces cerevisiae", "assay": "Antifungal activity against Saccharomyces cerevisiae BY4741 harboring deletion mutation in dph5 gene at 100 ng/ml by plate assay", "format": "functional, organism-based", "how_it_was_run": "as §3"}, "[16]": {"tested_on": "Saccharomyces cerevisiae", "assay": "Antifungal activity against Saccharomyces cerevisiae BY4741 harboring BAP2 YBR068C mutant gene by spectrophotometry", "format": "functional", "how_it_was_run": "as §2"}, "[17]": {"tested_on": "Saccharomyces cerevisiae", "assay": "Antifungal activity against Saccharomyces cerevisiae BY4741 harboring ADE4 YMR300C mutant gene by spectrophotometry", "format": "functional", "how_it_was_run": "as §2"}, "[18]": {"tested_on": "Saccharomyces cerevisiae", "assay": "Antifungal activity against Saccharomyces cerevisiae BY4741 harboring GGC1 YDL198C mutant gene by spectrophotometry", "format": "functional", "how_it_was_run": "as §2"}, "[19]": {"tested_on": "Saccharomyces cerevisiae", "assay": "Antifungal activity against Saccharomyces cerevisiae BY4741 harboring MRPL24 YMR193W mutant gene by spectrophotometry", "format": "functional", "how_it_was_run": "as §1"}, "[20]": {"tested_on": "Saccharomyces cerevisiae", "assay": "Antifungal activity against Saccharomyces cerevisiae BY4741 harboring ATP1 YBL099W mutant gene assessed as reduction in fungal growth at 2 ng/ml by spectrophotometry", "format": "functional, organism-based", "how_it_was_run": "(§5)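 Haploid BY4741 KanMX4 deletion strains pre-grown in YPD with G418 (150 mg/liter) for 3 days at 28°C. They were then pin-replicated into liquid SC with sordarin derivative GM193663 at 2 ng/ml, or without drug. Plates were incubated at 28°C and OD595 read every 24 h for 5 days. Growth was scored against wild type on the same plate and against the drug-free mutant. Hits were retested at least in duplicate.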"}, "[21]": {"tested_on": "Saccharomyces cerevisiae", "assay": "Antifungal activity against Saccharomyces cerevisiae BY4741 harboring MRPL3 YMR024W mutant gene by spectrophotometry", "format": "functional", "how_it_was_run": "as §1"}, "[22]": {"tested_on": "Saccharomyces cerevisiae", "assay": "Antifungal activity against Saccharomyces cerevisiae BY4741 harboring YMR141C mutation in unknown gene by spectrophotometry", "format": "functional", "how_it_was_run": "as §4"}, "[23]": {"tested_on": "Saccharomyces cerevisiae", "assay": "Antifungal activity against Saccharomyces cerevisiae BY4741 harboring YKL098W mutation in unknown gene by spectrophotometry", "format": "functional", "how_it_was_run": "as §4"}, "[24]": {"tested_on": "Saccharomyces cerevisiae", "assay": "Antifungal activity against Saccharomyces cerevisiae BY4741 harboring YDL062W mutation in unknown gene by spectrophotometry", "format": "functional", "how_it_was_run": "as §1"}, "[25]": {"tested_on": "Saccharomyces cerevisiae", "assay": "Antifungal activity against Saccharomyces cerevisiae BY4741 harboring LYS14 YDR034C mutant gene by spectrophotometry", "format": "functional", "how_it_was_run": "as §2"}, "[26]": {"tested_on": "Saccharomyces cerevisiae", "assay": "Antifungal activity against Saccharomyces cerevisiae BY4741 harboring deletion mutation in dph1 gene at 300 to 500 ng/ml after 24 hrs by liquid growth assay", "format": "functional"}, "[27]": {"tested_on": "Saccharomyces cerevisiae", "assay": "Antifungal activity against Saccharomyces cerevisiae BY4741 harboring YSC83 YHR017W mutant gene by spectrophotometry", "format": "functional", "how_it_was_run": "as §4"}, "[28]": {"tested_on": "Saccharomyces cerevisiae", "assay": "Antifungal activity against Saccharomyces cerevisiae BY4741 harboring PRR2 YDL214C mutant gene by spectrophotometry", "format": "functional", "how_it_was_run": "as §1"}, "[29]": {"tested_on": "Saccharomyces cerevisiae", "assay": "Antifungal activity against Saccharomyces cerevisiae BY4741 harboring RAD28 YDR030C mutant gene by spectrophotometry", "format": "functional", "how_it_was_run": "as §1"}, "[30]": {"tested_on": "Saccharomyces cerevisiae", "assay": "Antifungal activity against Saccharomyces cerevisiae BY4741 harboring RPL21A YBR191W mutant gene by spectrophotometry", "format": "functional", "how_it_was_run": "as §1"}, "[31]": {"tested_on": "Saccharomyces cerevisiae", "assay": "Antifungal activity against Saccharomyces cerevisiae BY4741 harboring SBE2 YDR351W mutant gene by spectrophotometry", "format": "functional", "how_it_was_run": "as §1"}, "[32]": {"tested_on": "Saccharomyces cerevisiae", "assay": "Antifungal activity against Saccharomyces cerevisiae BY4741 harboring QRI5 YLR204W mutant gene by spectrophotometry", "format": "functional", "how_it_was_run": "as §1"}, "[33]": {"tested_on": "Saccharomyces cerevisiae", "assay": "Antifungal activity against Saccharomyces cerevisiae BY4741 harboring MHP1 YJL042W mutant gene by spectrophotometry", "format": "functional", "how_it_was_run": "as §2"}, "[34]": {"tested_on": "Saccharomyces cerevisiae", "assay": "Antifungal activity against Saccharomyces cerevisiae BY4741 harboring HEM14 YER014W mutant gene assessed as reduction in fungal growth at 2 ng/ml by spectrophotometry", "format": "functional, organism-based", "how_it_was_run": "as §5"}}, "note": "The source made the active and inactive calls. The rule behind the calls is not given here."}
{"compound": "CO[C@H]1[C@@H](O)[C@H](O)[C@H](OC[C@@]23C[C@@H]4[C@H](C)CC[C@H]4[C@@]4(C=O)CC2C=C(C(C)C)[C@@]34C(=O)O)O[C@@H]1C", "note": "[SORDARIN]", "values": [{"measurement": "MIC", "setting": "[1]", "result": "> 0.125", "unit": "µg/mL"}, {"measurement": "Activity", "setting": "[2]", "result": "Active"}, {"measurement": "MIC", "setting": "[3]", "result": "> 0.5", "unit": "µg/mL"}, {"measurement": "MIC", "setting": "[4]", "result": "> 0.125", "unit": "µg/mL"}, {"measurement": "MIC", "setting": "[5]", "result": "inactive"}, {"measurement": "MIC", "setting": "[6]", "result": "> 0.125", "unit": "µg/mL"}, {"measurement": "MIC", "setting": "[7]", "result": "> 0.125", "unit": "µg/mL"}, {"measurement": "MIC", "setting": "[8]", "result": "> 0.125", "unit": "µg/mL"}, {"measurement": "MIC", "setting": "[9]", "result": "> 0.0625", "unit": "µg/mL"}, {"measurement": "MIC", "setting": "[10]", "result": "> 0.5", "unit": "µg/mL"}, {"measurement": "MIC", "setting": "[11]", "result": "> 0.5", "unit": "µg/mL"}, {"measurement": "MIC", "setting": "[12]", "result": "> 0.125", "unit": "µg/mL"}, {"measurement": "MIC", "setting": "[13]", "result": "> 0.125", "unit": "µg/mL"}, {"measurement": "MIC", "setting": "[14]", "result": "> 0.5", "unit": "µg/mL"}, {"measurement": "MIC", "setting": "[15]", "result": "inactive"}, {"measurement": "MIC", "setting": "[16]", "result": "> 0.125", "unit": "µg/mL"}, {"measurement": "MIC", "setting": "[17]", "result": "> 0.5", "unit": "µg/mL"}, {"measurement": "MIC", "setting": "[18]", "result": "> 0.5", "unit": "µg/mL"}, {"measurement": "MIC", "setting": "[19]", "result": "> 0.125", "unit": "µg/mL"}, {"measurement": "Activity", "setting": "[20]", "result": "Active"}, {"measurement": "MIC", "setting": "[21]", "result": "> 0.125", "unit": "µg/mL"}, {"measurement": "MIC", "setting": "[22]", "result": "> 0.5", "unit": "µg/mL"}, {"measurement": "MIC", "setting": "[23]", "result": "> 0.5", "unit": "µg/mL"}, {"measurement": "MIC", "setting": "[24]", "result": "> 0.125", "unit": "µg/mL"}, {"measurement": "MIC", "setting": "[25]", "result": "> 0.5", "unit": "µg/mL"}, {"measurement": "Activity", "setting": "[26]", "result": 50, "unit": "%"}, {"measurement": "MIC", "setting": "[27]", "result": "> 0.5", "unit": "µg/mL"}, {"measurement": "MIC", "setting": "[28]", "result": "> 0.5", "unit": "µg/mL"}, {"measurement": "MIC", "setting": "[29]", "result": "> 0.5", "unit": "µg/mL"}, {"measurement": "MIC", "setting": "[30]", "result": "> 0.125", "unit": "µg/mL"}, {"measurement": "MIC", "setting": "[31]", "result": "> 0.5", "unit": "µg/mL"}, {"measurement": "MIC", "setting": "[32]", "result": "> 0.125", "unit": "µg/mL"}, {"measurement": "MIC", "setting": "[33]", "result": "> 0.125", "unit": "µg/mL"}, {"measurement": "Activity", "setting": "[34]", "result": "Active"}]}
